An excerpt weighted towards active compounds, which were near 4.2% of everything screened.
KCC2 mod: modulates chloride dependent transport by human KCC2 | AID 1456 | KCC2 cells, thallium flux FluoZin-2 fluorescence | 190,000 tested, 2.2% active | Q9H2X9 | B-score of Tl+ flux slope (higher = more flux/activation; lower = inhibition) at 10 µM;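 active means thallium flux slope and its plate-corrected score both differing from the plate sample mean at a set confidence after two filtering rounds, in either direction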;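 further: slope of fluorescence scaled to starting intensity during 10 to 20 s after thallium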
WT yeast gro inh: growth inhibition of WT yeast, mitochondrial fusion screen; mitochondrial fusion phenotypic screen, WT strain; inhibition, % at 10 µM; 190,000 tested, 2.1% active; in the data active means inhibition above about 58%; tested in S. cerevisiae
SKKanGAS inh: inhibitors of SKKanGAS S. pyogenes growth in kanamycin (SK-promoter or general growth effect) | BacTiter-Glo, 6 h | 300,000 tested, 1.3% active | AID 1662 | inhibition, % at 7.5 µM;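 active means mean replicate score, as percent of positive control median, at least 50; inconclusive means mean below 50 but one replicate at or above 50; inactive means mean and every replicate below 50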;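 further: strain carries kanamycin resistance gene driven by streptokinase promoter and grows in 40 µg/ml kanamycin; loss of luminescence reflects streptokinase promoter inhibition or plain growth inhibition; 0% = median of DMSO wells and 100% = positive control at its reference dose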
Rad51 HR inh: blocks human Rad51 in homologous recombination | Q06609 | hRad51 DNA strand exchange, fluorescence dequenching | inhibition, % at 10 µM | 200,000 tested, 0.085% active;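 active means inhibition above 40% at the single screening dose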;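 further: 0% = DMSO control wells and 100% = blanks with heterologous ssDNA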
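Test system – preformed human Rad51 ssDNA filaments · Reagent – Donor/quencher-labelled 47-bp dsDNA substrate · Incubation – 37 °C 15-min filament assembly, 30-min compound preincubation, 15-min exchange · Signal – FRET fluorescence dequenching, excitation 485 nm, emission 520 nm · Read-out – percent inhibition from fluorescence, normalised to plate control and blank means · Benchmarks – plate control and blank wells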
Ins promoter up: MIN6 insulin promoter up-regulation; MIN6 insulin promoter-GFP reporter, high-content imaging; hits give high values; z-score at 5 µM; 190,000 tested, 0.3% active;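 active means z-score above 3 at 5 µM with at least 500 cells counted in the well; inconclusive means wells under 500 cells, flagged as cytotoxic or low count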
Autophagy HCS: alters autophagy in cells. MEF GFP-LC3 puncta imaging; test concentration mostly 10 µM. calls only at 10 µM (by protocol). 190,000 tested, 0.98% active;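 active means percentage of spot-positive cells more than 3 SD above its plate mean, without a fluorescence outlier flag or 80% toxicity; inconclusive means no clear call, values can overlap the other calls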;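 further: spot-positive cell cutoff set from DMSO-treated cells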
The depositor's hits bear a star; i = inactive; ? = inconclusive; · = not tested or not shown; + = active, no number.

SMILES	KCC2 mod	WT yeast gro inh	SKKanGAS inh	Rad51 HR inh	Ins promoter up	Autophagy HCS
CCOc1ccc(OCCSc2nnnn2-c2ccccc2)cc1	-0.09	54	-5	2	-0.29	i
O=C(COC(=O)c1cccc(S(=O)(=O)Nc2ccc(F)cc2)c1)NCCN1C(=O)CSC1=O	·	·	-8	·	·	·
Cc1ccc(C(C)(C)C)c(OCCOCCN2CCCC2)c1	-0.55	9	-2	-5	-0.16	i
CC(C)C(=O)NC(c1ccco1)c1ccc2cccnc2c1O (stereo not drawn)	-0.17	-10	87*	4	-0.23	i
COc1ccc(Cn2c(O)c(/C=N/NC(=O)c3cccnc3)c3ccccc3c2=O)cc1	-2.3	28	29	-39	1	i
Cc1cc(NC(=S)N(CCCN2CCN(C)CC2)Cc2ccco2)ccc1Cl	-1.1	18	-1	-6	2.2	+
COc1cccc(/C=N/NC(=O)CCn2cnc3ccccc32)c1	0.95	·	6	10	3.7*	·
Cc1cccc(-n2c(Cc3cc(=O)[nH]c(=O)[nH]3)nnc2SCC(=O)N2CCc3ccccc32)c1	·	·	2	·	·	·
CCOc1cc(/C=C(\CC(=O)O)c2nc3ccccc3s2)ccc1OC	1.4	12	-2	-61	0.42	i
Fc1ccc2nc(Nc3ccccc3)sc2c1	0.69	12	-1	-4	0.81	i
C=CC[n+]1ccc(/C=C2\C=Cc3cc(C)ccc3N2CC)c2ccccc21	-0.58	87*	·	29	·	i
Cc1ccc2nc(-c3ccccc3)c(CN3CCN(c4ccccc4F)CC3)n2c1	-0.3	83*	-5	33	-0.5	i
O=C(CCc1ccccc1)NNC(=O)Nc1ccc(F)c(Cl)c1	·	·	-3	·	·	·
COC(=O)CSc1nnc(SCc2ccc(Cl)cc2)s1	-1.2	3	3	1	0.07	i
O=S(=O)(c1ccc(F)cc1)c1nc(-c2ccccc2)oc1N1CCOCC1	·	·	54*	·	·	·
Cc1ccc(C(=O)NCC(=O)NNC(=O)CN(C)S(=O)(=O)c2ccc(Cl)cc2)s1	·	·	-10	·	·	·
CCc1nnc(NC(=O)c2cc(S(=O)(=O)N3CCCCC3)ccc2N2CCOCC2)s1	-2.4	-14	0	-5	-0.03	+
O=C(Nc1ccc(N2CCCC2)c(Cl)c1)c1ccco1	-0.85	10	-3	9	0.19	i
CCSc1nsc(NC(=O)Nc2cccc(F)c2)n1	·	·	66*	·	·	·
Cc1cc(C(=O)N/N=C/c2c(C)[nH]n(-c3ccccc3)c2=O)n[nH]1	·	·	13	·	·	·
COc1cccc(C2N=C(c3ccccc3C)NO2)c1OC (stereo not drawn)	·	·	5	·	·	·
Cc1ccc(SCc2cn3c(C)csc3n2)cc1	-0.2	74*	6	-2	1.1	i
O=C(/C(=C/O)N=Nc1ccccc1Cl)c1ccccc1	0.21	-6	-2	2	-0.05	i
CCOC(=O)N/N=C\c1ccc(OC(=O)c2ccc3c(c2)OCO3)cc1	-0.85	3	-22	-5	-0.55	+
O=[N+]([O-])/C=C/c1c(OCc2ccccc2)ccc2ccccc12	·	77*	70*	5	·	i
SMILES	KCC2 mod	WT yeast gro inh	SKKanGAS inh	Rad51 HR inh	Ins promoter up	Autophagy HCS
O=C(N/N=C/c1c(O)n(Cc2ccccc2)c(=O)c2ccccc12)c1cccnc1	-3.2*	-4	48	-69	0.67	i
C=CCn1c(SCC(=O)Nc2ccc3c(c2)CCC3)nnc1-c1cccs1	-1.3	70*	3	-4	0.08	i
COc1ccc(-c2csc3ncnc(N4CCN(c5cccc(C)c5C)CC4)c23)cc1	·	·	18	·	·	·
CCC(=O)Nc1cccc(C(=O)c2ccc(C)c(C)c2)c1	0.57	20	2	15	-0.49	i
Cc1c2ccccc2nc2c(F)c(N(C)C)c(F)c(F)c12	-0.36	45	-7	-42	1.9	+
CCC(Sc1nnnn1-c1ccccc1)C(=O)Nc1nc2ccccc2s1 (stereo not drawn)	-1.4	58*	13	-7	-0.73	i
O=C1/C(=C/c2c[nH]c3ccccc23)CCC/C1=C\c1c[nH]c2ccccc12	-0.5	48	59*	-33	4.6*	i
Cc1ccc(C(C)C)cc1NC(=O)Nc1ccc([N+](=O)[O-])cc1	-0.42	·	88*	-2	-0.6	·
Cc1ccc(Cl)cc1N1CCN(Cc2nc3c(c(=O)[nH]c(=O)n3C)n2CCc2ccccc2)CC1	-0.72	3	1	-3	0.22	i
Cc1cc(C)cc(OCC(=O)NNC(=O)CN2C(=O)c3ccccc3C2=O)c1	1.2	18	·	-12	·	i
CCC(CC)=NNc1cccc([N+](=O)[O-])c1	0.29	18	5	-3	1.4	i
Cc1ccc(S(=O)(=O)N2CCN(S(=O)(=O)N3CCC(C)CC3)CC2)cc1C	·	·	0	·	·	·
COc1ccc(OC)c(N/C(C)=C/C(=O)c2ccncc2)c1	·	·	-1	·	·	·
CCOc1ccc(N=C(NN)c2ccc3ccccc3n2)cc1	0.53	33	27	0	0.15	i
CCCCNc1c(-c2ccc(SC3CCCCC3)cc2)nc2ccccn12	·	·	71*	·	·	·
CCC1Oc2ccc(C)cc2N(CC(=O)NCCCN2CCCCC2CC)C1=O (stereo not drawn)	-0.19	81*	-1	4	0.52	i
COc1ccc2nc(Nc3nc(C)c(C(C)=O)s3)sc2c1	1	1	56*	-6	0.27	i
COc1ccccc1/C=C/C=N/n1c(-c2cc(-c3ccccc3)n[nH]2)n[nH]c1=S	-0.73	·	11	-1	-1.3	·
COc1ccc(O[C@H]2C=C[C@@H](c3ccccc3)O[C@@H]2COC(=O)CC/C(C)=N/O[C@@H](C)CN2CCCCc3nc(C)c(C)cc32)cc1	0.029	67*	17	·	-0.77	i
CC(C)(C)NC(=O)C(Cc1ccccc1)NS(=O)(=O)c1cccc2nsnc12 (stereo not drawn)	0.35	0	-2	-4	-1.1	+
Cc1ccc(C)c(S(=O)(=O)N2CCCOC2CNC(=O)C(=O)NCc2ccc3c(c2)OCO3)c1 (stereo not drawn)	·	·	7	·	·	·
Cc1cc2oc(C(=O)N(Cc3ccccc3)C3CCS(=O)(=O)C3)cc(=O)c2cc1Cl (stereo not drawn)	·	3	0	·	-0.95	i
COCCCNC(=S)NNC(=S)Nc1cccc(Cl)c1	-0.06	·	52*	1	-0.38	·
COC(=O)c1ccc(NC(=O)C(=O)N2CCN(C(=S)NCCc3ccccc3)CC2)cc1	-0.15	26	9	-11	0.77	i
CCOC(=O)c1cccc(NC(=O)Cn2nc(C)n3cccc3c2=O)c1	·	·	-14	·	·	·
Cc1ccc(NC(=O)c2ccc(NCc3ccco3)c([N+](=O)[O-])c2)cc1Cl	-1.1	0	5	-17	-0.1	+
